# Source: ChEMBL document CHEMBL3286242, “Design, synthesis and biological evaluation of arylcinnamide hybrid derivatives as novel anticancer agents” (Eur J Med Chem, 2014)
# The source made the active and inactive calls. No cut-off for these calls is given here.
# Experiments:
# [1] = tested on: LoVo; assay: Cytotoxicity against human LoVo cells assessed as growth inhibition after 72 hrs by MTT assay; assay type: functional, cell-based
# [2] = tested on: HeLa; assay: Cytotoxicity against human HeLa cells assessed as growth inhibition after 72 hrs by MTT assay; assay type: functional, cell-based
# [3] = tested on: HT-29; assay: Cytotoxicity against human HT-29 cells assessed as growth inhibition after 72 hrs by MTT assay; assay type: functional, cell-based; details: HT-29, 72 h
# [4] = tested on: CCRF-CEM; assay: Cytotoxicity against human CEM cells assessed as growth inhibition after 72 hrs by MTT assay; assay type: functional, cell-based
# [5] = tested on: Jurkat; assay: Cytotoxicity against human Jurkat cells assessed as growth inhibition after 72 hrs by MTT assay; assay type: functional, cell-based
# [6] = Cytotoxicity against human SEM cells assessed as growth inhibition after 72 hrs by MTT assay; assay type: functional, cell-based
# [7] = tested on: MCF7; assay: Cytotoxicity against human MCF7 cells assessed as growth inhibition after 72 hrs by MTT assay; assay type: functional, cell-based; details: MCF7, 72 h
# [8] = biological target: Tubulin (Bos taurus) (UniProt Q6B856+Q862L2+Q862F3); assay: Inhibition of bovine brain tubulin polymerization at 20 uM by turbidimetry
# Method in brief: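 Purified bovine brain tubulin (10 μM) preincubated with compound in glutamate buffer at 30 °C, cooled to 0 °C, GTP added, then warmed to 30 °C in cuvettes; assembly followed turbidimetrically; concentrations up to 20 μM.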
inhibition [8],SMILES,IC50 [1] [nM],IC50 [2] [nM],IC50 [3] [nM],IC50 [4] [nM],IC50 [5] [nM],IC50 [6] [nM],IC50 [7] [nM]
–,COc1cccc2c1C(=O)c1c(O)c3c(c(O)c1C2=O)C[C@@](O)(C(=O)CO)C[C@@H]3O[C@H]1C[C@H](N)[C@H](O)[C@H](C)O1 [DOXORUBICIN],90,–,–,–,–,–,–
–,C=C(Br)C(=O)Nc1cccc(/C=C/C(=O)Nc2ccc(Cl)cc2)c1,5900,2800,7900,460,2600,1190,11000
–,C=C(Br)C(=O)Nc1cccc(/C=C/C(=O)Nc2ccccc2)c1,3900,7300,16600,190,5000,1100,27300
inactive,C=C(Br)C(=O)Nc1cccc(/C=C/C(=O)Nc2ccc(F)c(F)c2)c1,540,1900,8700,13,550,90,2690
–,C=C(Br)C(=O)Nc1cccc(/C=C/C(=O)Nc2ccc(OCC)cc2)c1,850,2000,3400,98,930,180,5500
–,C=C(Br)C(=O)Nc1ccc(/C=C/C(=O)Nc2ccc(OC)cc2)cc1,60,1600,3100,22,1400,80,3000
–,C=C(Br)C(=O)Nc1cccc(/C=C/C(=O)Nc2cc(OC)cc(OC)c2)c1,1210,2200,3600,11,980,40,3000
–,C=C(Br)C(=O)Nc1cccc(/C=C/C(=O)Nc2cccc(F)c2)c1,1000,1200,4600,26000,1000,620,3300
–,COc1cc(NC(=O)/C=C/c2cccc(OCc3ccccc3)c2)cc(OC)c1OC,21700,2200,3600,17300,3500,8500,2400
–,C=C(Br)C(=O)Nc1cccc(/C=C/C(=O)Nc2ccc(OC(F)(F)F)cc2)c1,30300,29000,61200,13000,30300,19300,43300
–,C=C(Br)C(=O)Nc1cccc(/C=C/C(=O)Nc2cccc3ccccc23)c1,1160,1400,6500,1800,680,830,2800
